# Experimental data reported in ChEMBL document CHEMBL3739379, “Anti-Candida activity and cytotoxicity of a large library of new N-substituted-1,3-thiazolidin-4-one derivatives” (Eur J Med Chem, 2016).
# System: Proteus mirabilis
# Assay: Antibacterial activity against Proteus mirabilis after 18 to 22 hrs by broth microdilution method
# Format: functional
# Details: not given
# Summary of the method: (§1)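 Broth microdilution per NCCLS in Mueller-Hinton II broth; isolates subcultured for purity. Compounds dissolved in DMSO, serial dilutions 256 to 0.5 µg/mL; inoculum 10^5/mL. Controls: organism without compound, medium only. Incubation 18 to 22 h at 35 °C. MIC is the lowest concentration giving complete growth inhibition, read by unaided eye.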
row,Structure (SMILES),MIC
1,CCCCC/C(C)=N/N=C1\SCC(=O)N1Cc1ccc([N+](=O)[O-])cc1,> 256 µg/mL
2,CC(C)=N/N=C1\SCC(=O)N1CN1C(=O)c2ccccc2C1=O,> 256 µg/mL

# System: not listed separately
# Assay: Cytotoxicity against human Hep2 cells assessed as cell survival at 50 ug/ml after 24 hrs by trypan blue exclusion test (reference value: 87 to 94%)
# Format: cell-based, HEp-2
# Details: read-out: Survival
row,Structure (SMILES),"viability at 24 h, 50 ug/ml"
1,CCCCC/C(C)=N/N=C1\SCC(=O)N1Cc1ccc([N+](=O)[O-])cc1,0%
2,CC(C)=N/N=C1\SCC(=O)N1CN1C(=O)c2ccccc2C1=O,0%

# System: Staphylococcus aureus
# Assay: Antibacterial activity against Staphylococcus aureus after 18 to 22 hrs by broth microdilution method
# Format: functional
# Details: not given
# Summary of the method: as §1
row,Structure (SMILES),MIC
1,CCCCC/C(C)=N/N=C1\SCC(=O)N1Cc1ccc([N+](=O)[O-])cc1,> 256 µg/mL
2,CC(C)=N/N=C1\SCC(=O)N1CN1C(=O)c2ccccc2C1=O,> 256 µg/mL

# System: Candida albicans
# Assay: Antifungal activity against Candida albicans clinical isolate after 24 hrs by sabouraud dextrose broth based microdilution method
# Format: functional
# Details: not given
# Summary of the method: (§2)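 Clinical isolates identified by conventional methods and subcultured for purity. Broth microdilution per NCCLS in Sabouraud dextrose broth; compounds dissolved in DMSO and serially diluted; inoculum 10^3/mL. Controls: fungi without compound, medium only. Incubated 24 h at 37 °C. MIC is the lowest concentration with complete growth inhibition by unaided eye. Values are geometric means over isolates per species.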
row,Structure (SMILES),MIC
1,CCCCC/C(C)=N/N=C1\SCC(=O)N1Cc1ccc([N+](=O)[O-])cc1,4 µg/mL
2,CC(C)=N/N=C1\SCC(=O)N1CN1C(=O)c2ccccc2C1=O,4 µg/mL

# System: Pichia kudriavzevii
# Assay: Antifungal activity against Candida krusei clinical isolate after 24 hrs by sabouraud dextrose broth based microdilution method
# Format: functional
# Details: not given
# Summary of the method: as §2
row,Structure (SMILES),MIC
1,CCCCC/C(C)=N/N=C1\SCC(=O)N1Cc1ccc([N+](=O)[O-])cc1,2 µg/mL
2,CC(C)=N/N=C1\SCC(=O)N1CN1C(=O)c2ccccc2C1=O,2 µg/mL

# System: not listed separately
# Assay: Cytotoxicity against human Hep2 cells assessed as cell survival at 0.5 ug/ml after 24 hrs by trypan blue exclusion test (reference value: 87 to 94%)
# Format: cell-based, HEp-2
# Details: read-out: Survival
row,Structure (SMILES),"viability at 24 h, 0.5 ug/ml"
1,CCCCC/C(C)=N/N=C1\SCC(=O)N1Cc1ccc([N+](=O)[O-])cc1,93.5%
2,CC(C)=N/N=C1\SCC(=O)N1CN1C(=O)c2ccccc2C1=O,73%

# System: [Candida] sake
# Assay: Antifungal activity against Candida sake clinical isolate after 24 hrs by sabouraud dextrose broth based microdilution method
# Format: functional
# Details: Fermentozyma sake
# Summary of the method: as §2
row,Structure (SMILES),MIC
1,CCCCC/C(C)=N/N=C1\SCC(=O)N1Cc1ccc([N+](=O)[O-])cc1,2 µg/mL
2,CC(C)=N/N=C1\SCC(=O)N1CN1C(=O)c2ccccc2C1=O,2 µg/mL

# System: Escherichia coli
# Assay: Antibacterial activity against Escherichia coli at after 18 to 22 hrs by broth microdilution method
# Format: functional
# Details: not given
# Summary of the method: as §1
row,Structure (SMILES),MIC
1,CCCCC/C(C)=N/N=C1\SCC(=O)N1Cc1ccc([N+](=O)[O-])cc1,> 256 µg/mL
2,CC(C)=N/N=C1\SCC(=O)N1CN1C(=O)c2ccccc2C1=O,> 256 µg/mL

# System: Nakaseomyces glabratus
# Assay: Antifungal activity against Candida glabrata clinical isolate after 24 hrs by sabouraud dextrose broth based microdilution method
# Format: functional
# Details: not given
# Summary of the method: as §2
row,Structure (SMILES),MIC
1,CCCCC/C(C)=N/N=C1\SCC(=O)N1Cc1ccc([N+](=O)[O-])cc1,1 µg/mL
2,CC(C)=N/N=C1\SCC(=O)N1CN1C(=O)c2ccccc2C1=O,1 µg/mL

# System: Enterococcus faecalis
# Assay: Antibacterial activity against […] faecalis after 18 to 22 hrs by broth microdilution method
# Format: functional
# Details: not given
# Summary of the method: as §1
row,Structure (SMILES),MIC
1,CCCCC/C(C)=N/N=C1\SCC(=O)N1Cc1ccc([N+](=O)[O-])cc1,> 256 µg/mL
2,CC(C)=N/N=C1\SCC(=O)N1CN1C(=O)c2ccccc2C1=O,> 256 µg/mL

# System: Staphylococcus warneri
# Assay: Antibacterial activity against Staphylococcus warneri after 18 to 22 hrs by broth microdilution method
# Format: functional
# Details: not given
# Summary of the method: as §1
row,Structure (SMILES),MIC
1,CCCCC/C(C)=N/N=C1\SCC(=O)N1Cc1ccc([N+](=O)[O-])cc1,> 256 µg/mL
2,CC(C)=N/N=C1\SCC(=O)N1CN1C(=O)c2ccccc2C1=O,> 256 µg/mL

# System: not listed separately
# Assay: Cytotoxicity against human Hep2 cells assessed as cell survival after 24 hrs by trypan blue exclusion method
# Format: cell-based, HEp-2
# Details: not given
# Summary of the method: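 Hep2 cells grown in DMEM with 10% FBS and 1% streptomycin-penicillin at 37 °C, 5% CO2, used at 60-70% confluency. Seeded at 1 x 10^5/mL and exposed 24 h to five concentrations (0.05-100 µg/mL), DMSO ≤0.5%. Controls: medium alone, DMSO, 1 mM nitroprusside. Cells scraped, recovered 30 min, stained 1:1 with 0.4% Trypan blue, counted by two operators. Means of ≥3 independent experiments.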
row,Structure (SMILES),CC50 at 24 h
1,CCCCC/C(C)=N/N=C1\SCC(=O)N1Cc1ccc([N+](=O)[O-])cc1,35 µg/mL
2,CC(C)=N/N=C1\SCC(=O)N1CN1C(=O)c2ccccc2C1=O,22 µg/mL

# System: not listed separately
# Assay: Cytotoxicity against human Hep2 cells assessed as cell survival at 5 ug/ml after 24 hrs by trypan blue exclusion test (reference value: 87 to 94%)
# Format: cell-based, HEp-2
# Details: read-out: Survival
row,Structure (SMILES),"viability at 24 h, 5 ug/ml"
1,CCCCC/C(C)=N/N=C1\SCC(=O)N1Cc1ccc([N+](=O)[O-])cc1,87%
2,CC(C)=N/N=C1\SCC(=O)N1CN1C(=O)c2ccccc2C1=O,61%

# System: not listed separately
# Assay: Cytotoxicity against human Hep2 cells assessed as cell survival at 100 ug/ml after 24 hrs by trypan blue exclusion test (reference value: 87 to 94%)
# Format: cell-based, HEp-2
# Details: read-out: Survival
row,Structure (SMILES),"viability at 24 h, 100 ug/ml"
1,CCCCC/C(C)=N/N=C1\SCC(=O)N1Cc1ccc([N+](=O)[O-])cc1,0%
2,CC(C)=N/N=C1\SCC(=O)N1CN1C(=O)c2ccccc2C1=O,0%

# System: Klebsiella oxytoca
# Assay: Antibacterial activity against Klebsiella oxytoca after 18 to 22 hrs by broth microdilution method
# Format: functional
# Details: not given
# Summary of the method: as §1
row,Structure (SMILES),MIC
1,CCCCC/C(C)=N/N=C1\SCC(=O)N1Cc1ccc([N+](=O)[O-])cc1,> 256 µg/mL
2,CC(C)=N/N=C1\SCC(=O)N1CN1C(=O)c2ccccc2C1=O,> 256 µg/mL

# System: not listed separately
# Assay: Cytotoxicity against human Hep2 cells assessed as cell survival at 0.05 ug/ml after 24 hrs by trypan blue exclusion test (reference value: 87 to 94%)
# Format: cell-based, HEp-2
# Details: read-out: Survival
row,Structure (SMILES),"viability at 24 h, 0.05 ug/ml"
1,CCCCC/C(C)=N/N=C1\SCC(=O)N1Cc1ccc([N+](=O)[O-])cc1,95.4%
2,CC(C)=N/N=C1\SCC(=O)N1CN1C(=O)c2ccccc2C1=O,86%

# System: Candida tropicalis
# Assay: Antifungal activity against Candida tropicalis clinical isolate after 24 hrs by sabouraud dextrose broth based microdilution method
# Format: functional
# Details: not given
# Summary of the method: as §2
row,Structure (SMILES),MIC
1,CCCCC/C(C)=N/N=C1\SCC(=O)N1Cc1ccc([N+](=O)[O-])cc1,64 µg/mL
2,CC(C)=N/N=C1\SCC(=O)N1CN1C(=O)c2ccccc2C1=O,1 µg/mL

# System: Staphylococcus haemolyticus
# Assay: Antibacterial activity against Staphylococcus haemolyticus after 18 to 22 hrs by broth microdilution method
# Format: functional
# Details: not given
# Summary of the method: as §1
row,Structure (SMILES),MIC
1,CCCCC/C(C)=N/N=C1\SCC(=O)N1Cc1ccc([N+](=O)[O-])cc1,> 256 µg/mL
2,CC(C)=N/N=C1\SCC(=O)N1CN1C(=O)c2ccccc2C1=O,> 256 µg/mL

# System: Enterobacter sp.
# Assay: Antibacterial activity against Enterobacter sp. after 18 to 22 hrs by broth microdilution method
# Format: functional
# Details: not given
# Summary of the method: as §1
row,Structure (SMILES),MIC
1,CCCCC/C(C)=N/N=C1\SCC(=O)N1Cc1ccc([N+](=O)[O-])cc1,> 256 µg/mL
2,CC(C)=N/N=C1\SCC(=O)N1CN1C(=O)c2ccccc2C1=O,> 256 µg/mL

# System: Candida parapsilosis
# Assay: Antifungal activity against Candida parapsilosis clinical isolate after 24 hrs by sabouraud dextrose broth based microdilution method
# Format: functional
# Details: Lodderomyces parapsilosis
# Summary of the method: as §2
row,Structure (SMILES),MIC
1,CCCCC/C(C)=N/N=C1\SCC(=O)N1Cc1ccc([N+](=O)[O-])cc1,2 µg/mL
2,CC(C)=N/N=C1\SCC(=O)N1CN1C(=O)c2ccccc2C1=O,2 µg/mL
